Columns and labels:
Ehrlich [1] = assay: Cytotoxicity against mouse Ehrlich ascites carcinoma cells assessed as viable cells at 20 uL after 24 hrs by trypan blue exclusion assay; assay type: functional
Summary of the method: (§1)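 EAC cells maintained by i.p. passage in female Swiss albino mice. Cells aspirated from peritoneum, washed in HBSS and centrifuged at 1500 rpm for 15 min; 0.2 mL of diluted suspension plated. Compounds from 10 mmol stock in DMSO/H₂O (0.7:0.3) were added in triplicate and incubated 24 h at 37 °C, 5% CO₂. Viability by trypan blue exclusion; cytotoxicity calculated against control EAC cells.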

Ehrlich [2] = assay: Cytotoxicity against mouse Ehrlich ascites carcinoma cells assessed as viable cells at 30 uL after 24 hrs by trypan blue exclusion assay; assay type: functional; summary of the method: as §1
Ehrlich [3] = assay: Cytotoxicity against mouse Ehrlich ascites carcinoma cells assessed as cell death at 10 uL after 24 hrs by trypan blue exclusion assay
Ehrlich [4] = assay: Antitumor activity against mouse Ehrlich ascites carcinoma cells implanted in Swiss albino mouse assessed as tumor apoptotic index treated after 7 days post-tumor implantation at 1.25 mM/kg, sc for 5 days by histopathological analysis; assay type: functional
Summary of the method: (§2)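 H&E-stained 5 µm paraffin sections of solid tumour. Mitotic cells counted in 10 random fields (at least 1000 tumour cells) at 400×. Apoptotic bodies counted in 10 random fields at the same magnification. MI and AI given as percentage of total intact tumour cells.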

Ehrlich [5] = assay: Induction of apoptosis in mouse Ehrlich ascites carcinoma cells implanted in Swiss albino mouse assessed as increase in Fas-L expression treated after 7 days post-tumor implantation at 1.25 mM/kg, sc for 5 days by immunohistochemical analysis; assay type: functional
Summary of the method: (§3)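 Solid tumours from EAC-bearing female Swiss albino mice; formalin-fixed, paraffin-embedded 5 µm sections. Microwave antigen retrieval (20 min, 10 mmol citrate, pH 6.0) after peroxidase block; primary antibody overnight at room temperature, labelled streptavidin–biotin HRP detection, DAB chromogen, Mayer's hematoxylin counterstain. Immunoreactivity scored blind by light microscopy as intensity, % positive cells and H score.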

Ehrlich [6] = assay: Antitumor activity against mouse Ehrlich ascites carcinoma cells implanted in Swiss albino mouse treated after 7 days post-tumor implantation at 1.25 mM/kg, sc for 5 days relative to control; assay type: functional
Summary of the method: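 Female Swiss albino mice (n = 8 per group) received 0.2 mL EAC cells (2 × 10⁶ cells/mL) s.c. between the thighs of the lower limb. From day 7, compounds were given at 1.25 mM/kg s.c. daily for 5 consecutive days. […] control group received DMSO/H₂O. Mice were sacrificed and tumour volume change assessed on day 12 post-implantation.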

Mus musculus [7] = assay: Decrease in lipid peroxidation in mouse Ehrlich ascites carcinoma cells implanted in Swiss albino mouse assessed as malondialdehyde per gram of tissue treated after 7 days post-tumor implantation at 1.25 mM/kg, sc for 5 days; assay type: functional
Summary of the method: (§4)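 Livers from tumour-bearing mice were excised and rinsed in ice-cold saline, then in cold 0.15 mol/L Tris–HCl pH 7.4. They were blotted dry, weighed and homogenised at 10% w/v. Lipid peroxidation was expressed as nmol MDA/g tissue, catalase as kU/mg tissue and SOD as U/g tissue.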

Mus musculus [8] = assay: Increase in catalase activity per milligram of tissue in mouse Ehrlich ascites carcinoma cells implanted in Swiss albino mouse treated after 7 days post-tumor implantation at 1.25 mM/kg, sc for 5 days; assay type: functional; summary of the method: as §4
Mus musculus [9] = assay: Increase in SOD activity per gram of tissue in mouse Ehrlich ascites carcinoma cells implanted in Swiss albino mouse treated after 7 days post-tumor implantation at 1.25 mM/kg, sc for 5 days; assay type: functional; summary of the method: as §4
Ehrlich [10] = assay: Antitumor activity against mouse Ehrlich ascites carcinoma cells implanted in Swiss albino mouse assessed as tumor necrosis treated after 7 days post-tumor implantation at 1.25 mM/kg, sc for 5 days by histopathological analysis relative to control; assay type: functional
Summary of the method: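 Necrosis scored on H&E-stained 5 µm paraffin sections of excised solid tumour. Severity and percentage necrosis were graded, and an H score was calculated.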

Mus musculus [11] = assay: Toxicity in Swiss albino mouse bearing mouse Ehrlich ascites carcinoma cells assessed as focal degeneration of hepatocytes treated after 7 days post-tumor implantation at 1.25 mM/kg, sc for 5 days by histopathological analysis; assay type: organism-based; conditions: in vivo
Summary of the method: (§5)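 Liver specimens from the treated tumour-bearing mice were paraffin-embedded and cut as 5 µm sections. Sections were H&E-stained and graded for severity of hepatocyte degeneration and necrosis, with 0 meaning no degeneration or necrosis.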

Mus musculus [12] = assay: Toxicity in Swiss albino mouse bearing mouse Ehrlich ascites carcinoma cells assessed as hepatocyte necrosis treated after 7 days post-tumor implantation at 1.25 mM/kg, sc for 5 days by histopathological analysis; assay type: organism-based; conditions: in vivo, 1250 µM; summary of the method: as §5
Ehrlich [13] = assay: Antitumor activity against mouse Ehrlich ascites carcinoma cells implanted in Swiss albino mouse assessed as tumor mitotic index treated after 7 days post-tumor implantation at 1.25 mM/kg, sc for 5 days by histopathological analysis; assay type: functional; summary of the method: as §2
Mus musculus [14] = assay: Toxicity in Swiss albino mouse bearing mouse Ehrlich ascites carcinoma cells assessed as multifocal degeneration of hepatocytes treated after 7 days post-tumor implantation at 1.25 mM/kg, sc for 5 days by histopathological analysis; assay type: organism-based; conditions: in vivo, 1250 µM; summary of the method: as §5
Mus musculus [15] = assay: Toxicity in Swiss albino mouse bearing mouse Ehrlich ascites carcinoma cells assessed as focal necrosis of hepatocytes treated after 7 days post-tumor implantation at 1.25 mM/kg, sc for 5 days by histopathological analysis; assay type: organism-based; conditions: in vivo, 1250 µM; summary of the method: as §5
Ehrlich [16] = assay: Antiangiogenic activity against mouse Ehrlich ascites carcinoma cells implanted in Swiss albino mouse assessed as inhibition of VEGF expression treated after 7 days post-tumor implantation at 1.25 mM/kg, sc for 5 days by immunohistochemical analysis; assay type: functional; design: scale not given: the % may be the effect or the level left; summary of the method: as §3
Ehrlich [17] = assay: Antiproliferative activity against mouse Ehrlich ascites carcinoma cells implanted in Swiss albino mouse assessed as inhibition of Ki67 protein expression treated after 7 days post-tumor implantation at 1.25 mM/kg, sc for 5 days by immunohistochemical analysis; assay type: functional; design: scale not given: the % may be the effect or the level left; summary of the method: as §3
Mus musculus [18] = assay: Toxicity in Swiss albino mouse bearing mouse Ehrlich ascites carcinoma cells assessed as hepatocyte degeneration treated after 7 days post-tumor implantation at 1.25 mM/kg, sc for 5 days by histopathological analysis; assay type: organism-based; conditions: in vivo, 1250 µM; summary of the method: as §5

O=C1CCC(N2C(=O)c3ccccc3C2=O)C(=O)N1CSC(=S)NCc1ccccc1 (stereo not drawn)
Activity (Ehrlich [1]): 59%
Activity (Ehrlich [2]): 61.3%
Activity (Ehrlich [3]): 56.7%

CNC(=S)SCN1C(=O)CCC(N2C(=O)c3ccccc3C2=O)C1=O (stereo not drawn)
Activity (Ehrlich [1]): 80%
Activity (Ehrlich [2]): 85.7%
Activity (Ehrlich [3]): 76.5%

O=C1CCC(N2C(=O)c3ccccc3C2=O)C(=O)N1CSC(=S)NC1CCCCC1 (stereo not drawn)
Activity (Ehrlich [4]): 0.002
Activity (Ehrlich [5]): 44%
Activity (Ehrlich [1]): 60.8%
Activity (Ehrlich [2]): 95.2%
inhibition (INH) (Ehrlich [6]): 92.7%
Activity (Mus musculus [7]): 257.8 nmol
Activity (Mus musculus [8]): 6.4 kU
Activity (Mus musculus [9]): 128.6 U
Activity (Ehrlich [10]): 41%
Activity (Mus musculus [11]): Active
Activity (Mus musculus [12]): Non-toxic
Activity (Ehrlich [13]): 0.005
Activity (Ehrlich [3]): 20.6%

CCN(CC)C(=S)SCN1C(=O)CCC(N2C(=O)c3ccccc3C2=O)C1=O (stereo not drawn)
Activity (Ehrlich [1]): 20.7%
Activity (Ehrlich [2]): 90.6%
Activity (Ehrlich [3]): 10.2%

O=C1CCC(N2C(=O)c3ccccc3C2=O)C(=O)N1CSC(=S)NNc1ccccc1 (stereo not drawn)
Activity (Ehrlich [1]): 81.6%
Activity (Ehrlich [2]): 92%
Activity (Ehrlich [3]): 80%

O=C1CCC(N2C(=O)c3ccccc3C2=O)C(=O)N1CSC(=S)NN1CCOCC1 (stereo not drawn)
Activity (Ehrlich [1]): 70.6%
Activity (Ehrlich [2]): 91.3%
Activity (Ehrlich [3]): 30.5%

O=C1CCC(N2C(=O)c3ccccc3C2=O)C(=O)N1CSC(=S)NCCN1CCOCC1 (stereo not drawn)
Activity (Ehrlich [1]): 75.7%
Activity (Ehrlich [2]): 94.7%
Activity (Ehrlich [3]): 20.6%

O=C1CCC(N2C(=O)c3ccccc3C2=O)C(=O)N1CSC(=S)NCCN1CCCCC1 (stereo not drawn)
Activity (Ehrlich [4]): 0.004
Activity (Ehrlich [5]): 55%
Activity (Ehrlich [1]): 80.8%
Activity (Ehrlich [2]): 100%
inhibition (INH) (Ehrlich [6]): 99.6%
Activity (Mus musculus [7]): 247.6 nmol
Activity (Mus musculus [8]): 7.2 kU
Activity (Mus musculus [9]): 145.8 U
Activity (Ehrlich [10]): 100%
Activity (Mus musculus [14]): Active
Activity (Mus musculus [12]): Non-toxic
Activity (Ehrlich [13]): 0.004
Activity (Ehrlich [3]): 80.5%

O=C1CCC(N2C(=O)c3ccccc3C2=O)C(=O)N1CSC(=S)N1CCOCC1 (stereo not drawn)
Activity (Ehrlich [1]): 80.5%
Activity (Ehrlich [2]): 89.7%
Activity (Ehrlich [3]): 80%

O=C1CCC(N2C(=O)c3ccccc3C2=O)C(=O)N1CSC(=S)N1CCCCC1 (stereo not drawn)
Activity (Ehrlich [4]): 0.002
Activity (Ehrlich [5]): 120%
Activity (Ehrlich [1]): 80.4%
Activity (Ehrlich [2]): 95.3%
inhibition (INH) (Ehrlich [6]): 95.9%
Activity (Mus musculus [7]): 276.2 nmol
Activity (Mus musculus [8]): 7.2 kU
Activity (Mus musculus [9]): 152.4 U
Activity (Ehrlich [10]): 50%
Activity (Mus musculus [11]): Active
Activity (Mus musculus [12]): Non-toxic
Activity (Ehrlich [13]): 0.004
Activity (Ehrlich [3]): 10.3%

O=C1CCC(N2C(=O)c3ccccc3C2=O)C(=O)N1 (racemic) [THALIDOMIDE]
Activity (Ehrlich [4]): 0.003
Activity (Ehrlich [5]): 66%
Activity (Ehrlich [1]): 20.5%
Activity (Ehrlich [2]): 56.4%
inhibition (INH) (Ehrlich [6]): 80.6%
Activity (Mus musculus [7]): 330.2 nmol
Activity (Mus musculus [8]): 5.8 kU
Activity (Mus musculus [9]): 108.4 U
Activity (Ehrlich [10]): 44%
Activity (Mus musculus [11]): Active
Activity (Mus musculus [15]): Active
Activity (Ehrlich [13]): 0.006
Activity (Ehrlich [16]): 8%
Activity (Ehrlich [17]): 7.4%
Activity (Ehrlich [3]): 20.5%

CN1CCN(NC(=S)SCN2C(=O)CCC(N3C(=O)c4ccccc4C3=O)C2=O)CC1 (stereo not drawn)
Activity (Ehrlich [4]): 0.005
Activity (Ehrlich [5]): 60%
Activity (Ehrlich [1]): 80.7%
Activity (Ehrlich [2]): 100%
inhibition (INH) (Ehrlich [6]): 98.9%
Activity (Mus musculus [7]): 248.4 nmol
Activity (Mus musculus [8]): 8.2 kU
Activity (Mus musculus [9]): 162.2 U
Activity (Ehrlich [10]): 61%
Activity (Mus musculus [11]): Active
Activity (Mus musculus [12]): Non-toxic
Activity (Ehrlich [13]): 0.002
Activity (Ehrlich [3]): 80.4%

CSCN1C(=O)CCC(N2C(=O)c3ccccc3C2=O)C1=O (stereo not drawn)
Activity (Ehrlich [4]): 0.002
Activity (Ehrlich [5]): 45%
Activity (Ehrlich [1]): 71.5%
Activity (Ehrlich [2]): 82.8%
inhibition (INH) (Ehrlich [6]): 90.6%
Activity (Mus musculus [7]): 289.6 nmol
Activity (Mus musculus [8]): 6.7 kU
Activity (Mus musculus [9]): 139.8 U
Activity (Ehrlich [10]): 49%
Activity (Mus musculus [18]): Non-toxic
Activity (Mus musculus [12]): Non-toxic
Activity (Ehrlich [13]): 0.004
Activity (Ehrlich [3]): 62.5%

CCCNC(=S)SCN1C(=O)CCC(N2C(=O)c3ccccc3C2=O)C1=O (stereo not drawn)
Activity (Ehrlich [1]): 75.5%
Activity (Ehrlich [2]): 88.6%
Activity (Ehrlich [3]): 10.6%

O=C1CCC(N2C(=O)c3ccccc3C2=O)C(=O)N1CSC(=S)NCCc1ccccc1 (stereo not drawn)
Activity (Ehrlich [1]): 47.3%
Activity (Ehrlich [2]): 52%
Activity (Ehrlich [3]): 45%

O=C1CCC(N2C(=O)c3ccccc3C2=O)C(=O)N1CSC(=S)NCCN1CCNCC1 (stereo not drawn)
Activity (Ehrlich [1]): 60.6%
Activity (Ehrlich [2]): 68.8%
Activity (Ehrlich [3]): 45.5%

O=C1CCC(N2C(=O)c3ccccc3C2=O)C(=O)N1CSC(=S)N(CCO)CCO (stereo not drawn)
Activity (Ehrlich [1]): 30.6%
Activity (Ehrlich [2]): 87.8%
Activity (Ehrlich [3]): 20.6%

Source: ChEMBL document CHEMBL1151683, “Design, synthesis and antitumor evaluation of novel thalidomide dithiocarbamate and dithioate analogs against Ehrlich ascites carcinoma-induced solid tumor in Swiss albino mice” (Bioorg Med Chem, 2008)
